# Reference: ChEMBL document CHEMBL4422657, “Amino acid based prodrugs of a fosmidomycin surrogate as antimalarial and antitubercular agents” (Bioorg Med Chem, 2019)
# What was measured:
# MRC5 = assay: Cytotoxicity against human MRC5 cells after 24 hrs by resazurin dye based assay; type: cell-based; conditions: MRC5, 24 h
# Outline: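 MRC-5 human lung fibroblasts were grown in DMEM with 10% heat-inactivated FCS at 37 °C, 5% CO2. Cells were seeded at 4 x 10^4 per well and allowed to recover for at least 24 h, then exposed for 24 h to a two-fold dilution series (128 to 0.5 µM final). Cells were PBS-washed and incubated with resazurin for 3 h, and fluorescence was read at 560/590 nm. Tamoxifen served as positive control.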
# Plasmodium berghei [1] = assay: Antimalarial activity against Plasmodium berghei ANKA infected in Swiss mouse assessed as suppression of parasitaemia at 50 mg/kg, ip administered once daily for […] measured on 4 days post infection by flow cytometry relative to control; type: functional
# [2] = Toxicity in Swiss mouse infected with Plasmodium berghei ANKA assessed as change in body weight at 50 mg/kg, ip administered once daily for 5 days measured on 7 days post infection (reference value: 89%); type: organism-based; conditions: in vivo, 168 h
# Plasmodium berghei [3] = assay: Antimalarial activity against Plasmodium berghei ANKA infected in Swiss mouse assessed as parasitaemia at 50 mg/kg, ip administered once daily for 5 days measured on 7 days post infection by flow cytometry (reference value: 19%); type: functional
# Outline: (§1)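 Mice infected with P. berghei GFP ANKA strain were dosed intraperitoneally once daily for 5 consecutive days, at 50 mg/kg for test compounds or 10 mg/kg for chloroquine as the reference. Parasitemia was measured in surviving animals on days 4, 7, 11 and 14 post infection by flow cytometry, using 10 μL blood in 2000 μL PBS. Percent reduction was calculated against vehicle-treated infected controls.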
# Plasmodium berghei [4] = assay: Antimalarial activity against Plasmodium berghei ANKA infected in Swiss mouse assessed as parasitaemia at 50 mg/kg, ip administered once daily for 5 days measured on 11 days post infection by flow cytometry (reference value: 44%); type: functional; outline: as §1
# Plasmodium berghei [5] = assay: Antimalarial activity against Plasmodium berghei ANKA infected in Swiss mouse assessed as parasitaemia at 50 mg/kg, ip administered once daily for 5 days measured on 14 days post infection by flow cytometry (reference value: 64.6%); type: functional
# Plasmodium falciparum = assay: Antiplasmodial activity against chloroquine-resistant Plasmodium falciparum K1 infected in human erythrocytes measured after 72 hrs Malstat/NBT reagent based assay; type: functional, organism-based; conditions: K1, 72 h
# Outline: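 Infected human red blood cells (1% parasitaemia, 2% haematocrit) incubated 72 h with compound, then frozen at -20 °C. Growth read by Malstat: haemolysate with Malstat reagent 15 min RT, then NBT/PES 2 h RT in dark, absorbance at 655 nm. Chloroquine positive control. IC50 reported.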
# Plasmodium berghei [6] = assay: Antimalarial activity against Plasmodium berghei ANKA infected in Swiss mouse assessed as parasitaemia at 50 mg/kg, ip administered once daily for 5 days measured on 4 days post infection by flow cytometry (reference value: 17.1%); type: functional; outline: as §1
# [7] = tested on: Mycobacterium tuberculosis; assay: Antitubercular activity against Mycobacterium tuberculosis H37Rv after 7 days by Resazurin microtitre assay; type: functional; conditions: 168 h
# Outline: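 Resazurin microtiter assay with M. tuberculosis H37Rv in Middlebrook 7H9 + 10% OADC + 0.5% glycerol + 0.1% casitone. Two-fold dilutions, final 50 to 3.12 µM. Inoculum from LJ subculture at McFarland 1, diluted 1:10. 7 days at 37 °C, normal atmosphere, then resazurin overnight. MIC is the lowest concentration preventing the blue-to-pink change, read visually.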
# Plasmodium berghei [8] = assay: Antimalarial activity against Plasmodium berghei ANKA infected in Swiss mouse assessed as mean survival days at 50 mg/kg, ip administered once daily for 5 days (reference value: 11.2 day); type: functional
# [9] = Toxicity in Swiss mouse infected with Plasmodium berghei ANKA assessed as change in body weight at 50 mg/kg, ip administered once daily for 5 days measured on 14 days post infection (reference value: 75%); type: organism-based; conditions: in vivo, 336 h
# [10] = Toxicity in Swiss mouse infected with Plasmodium berghei ANKA assessed as change in body weight at 50 mg/kg, ip administered once daily for 5 days measured on 11 days post infection (reference value: 81%); type: organism-based; conditions: in vivo, 264 h
# [11] = Toxicity in Swiss mouse infected with Plasmodium berghei ANKA assessed as change in body weight at 50 mg/kg, ip administered once daily for 5 days measured on 4 days post infection (reference value: 100%); type: organism-based; conditions: in vivo, 96 h
# [12] = tested on: Mycobacterium tuberculosis; assay: Antitubercular activity against Mycobacterium tuberculosis H37Rv ATCC 27294 after 1 to 2 weeks; type: functional
# Plasmodium berghei [13] = assay: Antimalarial activity against Plasmodium berghei ANKA infected in Swiss mouse assessed as suppression of parasitaemia at 10 mg/kg, ip administered once daily for 5 days measured on 4 days post infection by flow cytometry relative to control; type: functional; outline: as §1
# [14] = Toxicity in Swiss mouse infected with Plasmodium berghei ANKA assessed as change in body weight at 10 mg/kg, ip administered once daily for 5 days measured on 7 days post infection (reference value: 89%); type: organism-based; conditions: in vivo, 168 h
# Plasmodium berghei [15] = assay: Antimalarial activity against Plasmodium berghei ANKA infected in Swiss mouse assessed as parasitaemia at 10 mg/kg, ip administered once daily for 5 days measured on 7 days post infection by flow cytometry (reference value: 19%); type: functional; outline: as §1
# Plasmodium berghei [16] = assay: Antimalarial activity against Plasmodium berghei ANKA infected in Swiss mouse assessed as parasitaemia at 10 mg/kg, ip administered once daily for 5 days measured on 11 days post infection by flow cytometry (reference value: 44%); type: functional; outline: as §1
# [17] = Toxicity in Swiss mouse infected with Plasmodium berghei ANKA assessed as change in body weight at 10 mg/kg, ip administered once daily for 5 days measured on 11 days post infection (reference value: 81%); type: organism-based; conditions: in vivo, 264 h
# Plasmodium berghei [18] = assay: Antimalarial activity against Plasmodium berghei ANKA infected in Swiss mouse assessed as mean survival days at 10 mg/kg, ip administered once daily for 5 days (reference value: 11.2 day); type: functional
# Plasmodium berghei [19] = assay: Antimalarial activity against Plasmodium berghei ANKA infected in Swiss mouse assessed as parasitaemia at 10 mg/kg, ip administered once daily for 5 days measured on 4 days post infection by flow cytometry (reference value: 17.1%); type: functional; outline: as §1
# [20] = Toxicity in Swiss mouse infected with Plasmodium berghei ANKA assessed as change in body weight at 10 mg/kg, ip administered once daily for 5 days measured on 4 days post infection (reference value: 100%); type: organism-based; conditions: in vivo, 96 h
Structure (SMILES),IC50 (MRC5) [µM],IC50 (Plasmodium falciparum) [µM],MIC [7] [µM],further results
CCOC(=O)[C@H](Cc1ccc(OP(=O)(CCCC(=O)N(C)O)Oc2ccc(C[C@H](NC(C)=O)C(=O)OCC)cc2)cc1)NC(C)=O,> 64,0.31,> 50,Activity (Plasmodium berghei [1]): 82%; Activity [2]: 104%; Activity (Plasmodium berghei [3]): 6.5%; Activity (Plasmodium berghei [4]): 29.2%; Activity (Plasmodium berghei [5]): 32.6%; Activity (Plasmodium berghei [6]): 3%; MSD (Plasmodium berghei [8]): 12.7 days; Activity [9]: 69%; Activity [10]: 86%; Activity [11]: 102%
CC(C)OC(=O)OCOP(=O)(CCCC(=O)N(C)O)OCOC(=O)OC(C)C,,,,Activity (Plasmodium berghei [1]): 99%; Activity [2]: 105%; Activity (Plasmodium berghei [3]): 0.04%; Activity (Plasmodium berghei [4]): 3.7%; Activity (Plasmodium berghei [5]): 16.4%; Activity (Plasmodium berghei [6]): 0.2%; MSD (Plasmodium berghei [8]): 15.3 days; Activity [9]: 100%; Activity [10]: 105%; Activity [11]: 104%
CC(C)C[C@H](NP(=O)(CCCC(=O)N(C)O)N[C@@H](CC(C)C)C(=O)OCc1ccccc1)C(=O)OCc1ccccc1,7.94,2.02,> 50,
CC(C)C[C@H](NP(=O)(CCCC(=O)N(C)O)N[C@@H](CC(C)C)C(=O)OC1CCCCC1)C(=O)OC1CCCCC1,7.65,4.56,> 50,
CC(C)C[C@H](NP(=O)(CCCC(=O)N(C)O)N[C@@H](CC(C)C)C(=O)OC(C)C)C(=O)OC(C)C,> 64,4.97,> 50,
CC(=O)N(CCCP(=O)(OCOC(=O)OC(C)(C)C)OCOC(=O)OC(C)(C)C)OCc1ccc(-c2ccccc2)cc1,,,,MIC [12]: 5.3 to 21 µM
CCOC(=O)[C@H](Cc1ccccc1)NP(=O)(CCCC(=O)N(C)O)N[C@@H](Cc1ccccc1)C(=O)OCC,> 64,4.71,> 50,
CCOC(=O)[C@H](Cc1ccc(OP(=O)(Oc2ccc(C[C@H](NC(C)=O)C(=O)OCC)cc2)C(CCC(=O)N(C)O)c2ccc(Cl)c(Cl)c2)cc1)NC(C)=O (stereo not given in full),36.9,> 41.1,> 50,
CCN(CC)CCCC(C)Nc1ccnc2cc(Cl)ccc12 (stereo not given) [CHLOROQUINE],,,,Activity (Plasmodium berghei [13]): 98.6%; Activity [14]: 101%; Activity (Plasmodium berghei [15]): 0.6%; Activity (Plasmodium berghei [16]): 11.9%; Activity [17]: 101%; MSD (Plasmodium berghei [18]): 14 days; Activity (Plasmodium berghei [19]): 0.2%; Activity [20]: 99%
CCOC(=O)[C@H](CCCCN)NP(=O)(CCCC(=O)N(C)O)N[C@@H](CCCCN)C(=O)OCC,> 64,0.96,> 50,Activity (Plasmodium berghei [1]): 0.6%; Activity [2]: 79%; Activity (Plasmodium berghei [3]): 30.1%; Activity (Plasmodium berghei [4]): 34.7%; Activity (Plasmodium berghei [6]): 17.1%; MSD (Plasmodium berghei [8]): 8.7 days; Activity [10]: 67%; Activity [11]: 99%
CCOC(=O)[C@H](CC(C)C)NP(=O)(CCCC(=O)N(C)O)N[C@@H](CC(C)C)C(=O)OCC,> 64,3.91,50,
CCCCCOC(=O)[C@H](CC(C)C)NP(=O)(CCCC(=O)N(C)O)N[C@@H](CC(C)C)C(=O)OCCCCC,7.46,2.37,> 50,
CCOC(=O)[C@@H](N)Cc1ccc(OP(=O)(CCCC(=O)N(C)O)Oc2ccc(C[C@H](N)C(=O)OCC)cc2)cc1,> 64,0.23,> 50,
CCOC(=O)[C@@H]1CCCN1P(=O)(CCCC(=O)N(C)O)N1CCC[C@H]1C(=O)OCC,> 64,10.2,> 50,
CCOC(=O)[C@H](C)NP(=O)(CCCC(=O)N(C)O)N[C@@H](C)C(=O)OCC,> 64,5.06,20,
CCOC(=O)[C@@H](NP(=O)(CCCC(=O)N(C)O)N[C@H](C(=O)OCC)C(C)C)C(C)C,> 64,12.7,> 50,
COC(=O)[C@H](CC(C)C)NP(=O)(CCCC(=O)N(C)O)N[C@@H](CC(C)C)C(=O)OC,> 64,1.76,> 50,
CCOC(=O)[C@@H](NP(=O)(CCCC(=O)N(C)O)N[C@H](C(=O)OCC)[C@@H](C)CC)[C@@H](C)CC,> 64,2,> 50,
CCOC(=O)[C@H](C)NP(=O)(N[C@@H](C)C(=O)OCC)C(CCC(=O)N(C)O)c1ccc(Cl)c(Cl)c1 (stereo not given in full),> 64,> 36.6,> 50,
